Screens as filed in PubChem.
Sampled rows, rich in hits. Any-hit rate of the full collection: about 2.2%.
PPC-1+TRAIL kill = compounds killing PPC-1 cancer cells with TRAIL present (potentiator screen, no TRAIL-free arm); 0.41% of 220,000 active; cell killing (% activity), % at 4 µM or 5 µM; PPC-1 cells + TRAIL, ATPLite viability luminescence; AID 1443;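 active means cell killing above 50% in the first pass at 4 µM, then a duplicate retest at 5 µM averaging 50% or more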;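 further: plate controls were cells with TRAIL plus DMSO for no effect and medium-only wells lacking cells for full effect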
STAT3 inh = reduces IL-6 driven STAT3 reporter signal | U3A cells, IL-6 STAT3-luciferase reporter, luminescence; host cell line lacks STAT1 | inhibition, % at 5.5 µM | 0.89% of 190,000 active | AID 862;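 active means inhibition above the mean inhibition across all screened compounds plus 3 SD, cut at about 44% in these data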;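 further: 0% = DMSO only wells and 100% = 100 µM nifuroxazide control wells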
HSP90 refold inh = blocks HSP90-mediated luciferase refolding in reticulocyte lysate; Rabbit reticulocyte lysate, luciferase refolding luminescence, 3 h; inhibition, % at 5.6 µM; 0.91% of 290,000 active; AID 1789;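 active means inhibition above the screen-wide mean plus 3 SD, computed separately per campaign, cut at about 16% in these data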;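 further: 0% = DMSO wells and 100% = 60 µM geldanamycin wells; inhibitors lower the luminescence because luciferase stays unfolded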
FLuc stim CS = affects firefly luciferase, flagging false hits in luciferase stimulation screens. AID 1027. 200,000 tested, under 10 active. ATPlite luciferase biochemical, luminescence, 10 min; 0 = ATP-free wells, 1 = DMSO control. P08659. activation factor at 10 µM;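 active means luciferase activation factor, scaled between plate controls, of at least 2 with compound at 10 µM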
Target sequence (P08659 whole entry, looked up): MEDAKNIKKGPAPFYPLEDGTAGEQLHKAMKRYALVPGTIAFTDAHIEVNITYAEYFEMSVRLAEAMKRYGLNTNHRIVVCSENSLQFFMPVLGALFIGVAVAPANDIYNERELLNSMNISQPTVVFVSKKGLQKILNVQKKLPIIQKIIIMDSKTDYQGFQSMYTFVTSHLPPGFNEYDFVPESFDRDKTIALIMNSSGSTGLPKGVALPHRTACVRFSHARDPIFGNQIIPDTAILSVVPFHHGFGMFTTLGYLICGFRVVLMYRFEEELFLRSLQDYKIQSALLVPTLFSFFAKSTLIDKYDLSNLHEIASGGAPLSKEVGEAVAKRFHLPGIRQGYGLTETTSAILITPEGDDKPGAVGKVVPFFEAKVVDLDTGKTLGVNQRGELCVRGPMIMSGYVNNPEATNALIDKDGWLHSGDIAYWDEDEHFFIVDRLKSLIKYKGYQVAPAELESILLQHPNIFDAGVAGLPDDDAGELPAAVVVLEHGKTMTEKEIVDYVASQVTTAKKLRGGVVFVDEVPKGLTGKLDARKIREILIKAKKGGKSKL
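System: luciferase plus luciferin reagent, cell-free; medium: PBS as buffer for the ATP substrate; dosing: test compounds dosed from 2 mM stocks in 100% DMSO; timing: 10 min post-reagent at room temperature; measured by: luminescence measurement of luciferase light output; evaluation: luciferase activation, seen as luminescence increase over controls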
FLuc inhib CS = inhibits firefly luciferase, flagging false hits in luciferase inhibition screens | ATPLite firefly luciferase biochemical luminescence, 10 min | inhibition, % at 10 µM | 1.5% of 200,000 active;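 active means inhibition above about 50% when tested at 10 µM, limit read from the data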
TRAIL sens C8 = sensitizes caspase-8 expressing cells to TRAIL; NB7+C8 cells + TRAIL, ATPlite viability luminescence; inhibition (viability loss, TRAIL sensitization), % at 10 µM; 1% of 360,000 active; AID 624354;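 active means compounds causing at least 50% loss of cell viability in the single-dose screen, relative to plate controls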
HSP90 inh confirm = confirmation of HSP90 inhibitors; shares compounds with HSP90 refold inh; rabbit reticulocyte lysate, luciferase refolding luminescence, 3 h; inhibition, % at 5.9 µM; 64% of 2,300 active; AID 1846; in the data active means inhibition above about 18%;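 further: 0% = vehicle wells and 100% = reference inhibitor wells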
luciferase ctr = firefly luciferase inhibition, HSP90 counter-screen | shares compounds with HSP90 refold inh | purified native firefly luciferase, luminescence | inhibition, % at 5.9 µM | 48% of 2,300 active | AID 1847;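 active means inhibition above the mean inhibition of all tested sample wells plus 3 SD, cut at about 10% in these data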;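 further: 0% = DMSO with luciferase and 100% = wells lacking luciferase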
* hit, by the source's call; / = no result given.

SMILES	PPC-1+TRAIL kill	STAT3 inh	HSP90 refold inh	FLuc stim CS	FLuc inhib CS	TRAIL sens C8	HSP90 inh confirm	luciferase ctr
CCCCOC(=O)Nc1nnc(CC)s1	34	-13	29*	1	2	23	1	-20
COc1ccc(C(=O)NCCn2cc(SCC(=O)NCC3CCCO3)c3ccccc32)cc1 (stereo unspecified)	/	/	29*	/	/	0	15	3
CCN1CCN(CCOc2ccc(Cl)cc2)CC1	3	10	2	1	-4	-1	/	/
COc1ccccc1Nc1nn2c(=O)c3ccc(C(=O)NCc4cccnc4)cc3nc2s1	/	/	20*	/	/	3	38*	-2
CN(C)S(=O)(=O)c1ccc(C(=O)Nc2nc(-c3ccccc3)c(C(=O)c3ccccc3)s2)cc1	16	-6	-1	1	-3	14	/	/
O=C(NCc1ccco1)c1ccc(Cl)c(S(=O)(=O)N2CCCC2)c1	/	/	/	/	/	-6	/	/
Cc1ccc(-n2nc3c(c2NC(=O)c2cccs2)CS(=O)(=O)C3)c(C)c1	/	/	86*	/	/	-13	-2	-1
Cc1cccc(C)c1NC(=O)NC1(C(=O)NCC2CCCO2)CCCCC1 (stereo unspecified)	/	/	-4	/	/	-18	/	/
O=C(O)CSCC(=O)Nc1ccc(C2CCCCC2)cc1	22	93*	52*	0.8	22	2	57*	-14
CCOc1ccc(S(=O)(=O)N2CN(c3cccc(C(C)=O)c3)c3nc4ccccc4nc32)cc1	/	/	/	/	/	-6	/	/
CC(C)Oc1ccc(C(=O)Nc2nc3ccccc3[nH]2)cc1	/	/	83*	/	/	92*	90*	85*
COc1ccc(CC(=O)OCC(=O)Nc2ccc3[nH]c(=O)[nH]c3c2)cc1OC	/	/	/	/	/	11	/	/
CCOc1ccccc1Nc1nc(-c2sc(NC(=O)c3ccccc3)nc2C)cs1	37	12	46*	1.1	-8	/	25*	-6
CCCOc1ccccc1N/C(=N/c1nc(C)cc(C)n1)NC(=O)Nc1ccc(Cl)cc1	22	6	1	1	0	12	/	/
COc1ccccc1C(=O)N1CCN(C(=O)[C@H]2O[C@@H](n3ccc(=O)[nH]c3=O)[C@H](O)[C@@H]2O)CC1	/	/	/	/	/	7	/	/
COc1ccccc1N1CCN(/N=C/c2ccc(C(=O)O)cc2)CC1	/	/	46*	/	/	8	60*	39*
c1coc(C2Nc3ccccc3C3OCCC23)c1 (stereo unspecified)	17	-2	-8	1	3	8	/	/
Cc1cc(C)c(S(=O)(=O)N2CCN(C(=O)c3ccc(-n4cncn4)c([N+](=O)[O-])c3)CC2)c(C)c1	/	/	/	/	/	3	/	/
CC1CN/C(=C\C(=O)c2ccc(Cl)cc2)C(=O)N1 (stereo unspecified)	28	31	22*	0.5	51*	14	40*	24*
O=C(CSc1nnc(CNC(=O)c2c(F)cccc2F)o1)NCc1ccco1	/	/	0	/	/	-2	/	/
COc1ccc(/C=N/NS(=O)(=O)c2ccc(C)cc2)cc1OC(=O)c1ccccc1	-3	11	0	1	-4	-11	/	/
CN(C)S(=O)(=O)Oc1ccsc1C(=O)Nc1ccc(Cl)c(Cl)c1	9	9	20*	1	4	4	6	-2
CCOc1ccc(C(=O)NC(C)CCc2ccccc2)cc1 (stereo unspecified)	/	/	-3	/	/	2	/	/
Cc1[nH]c(-c2ccc(F)cc2)cc1C(=O)N1CCN(c2cccc(Cl)c2)CC1	/	/	-1	/	/	0	/	/
Cc1cccc(C(=O)NNC(=S)NC(=O)c2cccs2)c1	/	/	-2	/	/	14	/	/
SMILES	PPC-1+TRAIL kill	STAT3 inh	HSP90 refold inh	FLuc stim CS	FLuc inhib CS	TRAIL sens C8	HSP90 inh confirm	luciferase ctr
CCCc1cc(=O)oc2cc(OCc3ccc(C(=O)O)o3)ccc12	/	/	23*	/	/	-16	18*	-24
CN(C)c1ccc(NC(=S)c2ccccn2)cc1	69*	98*	66*	0.1	95*	85*	94*	90*
O=C(Nc1ccc(NS(=O)(=O)c2ccccc2)cc1)c1ccc(Cl)cc1	/	/	0	/	/	-1	/	/
Cc1nnc(NC(=O)C2COc3ccccc3O2)s1 (stereo unspecified)	-2	-14	1	1.1	-5	-10	/	/
Cc1ccc(NCC(O)C(O)C(O)CO)c(N=Nc2ccccc2)c1C (stereo unspecified)	19	/	24*	/	/	-4	-17	-6
Cc1nc(NC(=O)c2ccccc2)sc1-c1csc(Nc2cccc(F)c2)n1	14	13	37*	1	-2	/	28*	-19
O=[N+]([O-])c1ccc(NC2CCCC2)cc1	24	-1	20*	1	-3	5	-7	-12
COc1nc(C)cc(C)c1S(=O)(=O)c1ccccc1	/	/	18*	/	/	4	-6	-8
COc1cccc(/C=N/NC(=S)Nc2cccnc2)c1	9	14	-1	0.8	16	22	/	/
Cc1c(C)c2ccc(OCC(=O)Nc3ccccn3)c(C)c2oc1=O	/	/	96*	/	/	93*	100*	91*
CC1Cc2[nH]c(=S)[nH]c(=O)c2C(c2ccc(F)cc2)O1 (stereo unspecified)	/	/	/	/	/	-18	/	/
CN(C(=O)COC(=O)c1ccc2[nH]c3c(c2c1)CCCC3)C1CCS(=O)(=O)C1 (stereo unspecified)	17	20	8	0.9	5	1	/	/
C=CCNc1nc(-c2c(C)nc3sccn23)cs1	3	22	-2	1	4	-8	/	/
Cc1cccc2sc(NC(=O)C3c4ccccc4Oc4ccccc43)nc12	0	4	-1	1	-4	10	/	/
Nc1ccccc1C(=O)Nc1cccc(C(=O)O)c1	-26	30	33*	1	4	-4	42*	21*
COc1ccc(NC(=O)c2ccc3nccnc3c2)cc1	33	20	-2	0.6	36	18	/	/
CCN(CC)CCN(C(=O)c1ccc2ncsc2c1)c1nc2cc3c(cc2s1)OCO3	/	/	34*	/	/	7	34*	16*
N#Cc1cc2nc(O)c(O)nc2cc1[N+](=O)[O-]	/	/	/	/	/	-5	/	/
Cc1ccc(NC(=O)c2cc3ccccc3oc2=N)cc1	/	/	55*	/	/	49	20*	31*
Cc1cc(N)n(-c2ccc(S(N)(=O)=O)cc2[N+](=O)[O-])n1	2	1	-1	1.1	-9	3	/	/
COC(=O)c1ccc2nc(-c3ccc(C)cc3)c(Cc3ccccc3OC)n2c1	/	/	/	/	/	-15	/	/
O=C(NC(=O)c1ccccc1)Nc1ccccn1	/	/	74*	/	/	89*	93*	86*
CCC(=O)N1CCc2cc(S(=O)(=O)CCC(=O)NCc3ccco3)ccc21	36	6	23*	1	-2	-6	-6	-10
Cc1cc(=O)oc(C)c1C(=O)OCC(=O)c1ccc(Cl)cc1	4	32	-2	0.9	14	11	/	/
O=C(c1cc(-c2ccc(Cl)cc2Cl)on1)N1CCCCCC1	/	/	19*	/	/	15	34*	18*
COc1ccccc1Nc1nc(-c2sc(NC(=O)c3ccccc3)nc2C)cs1	-7	14	47*	1.1	-6	-21	24*	-11
